Compound activity (PubChem BioAssay)
CYP2C9 act = human CYP2C9 activators, primary screen, biochemical, luminescence | Cytochrome P450 2C9 (Homo sapiens), P11712 | recombinant CYP2C9, luciferin-H conversion; stronger effect = higher value; factor 1 = untreated enzyme, 0 = blocked | activation factor at 5 µM | actives 1.4% (n = 96,000) | AID 1024, 2008;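 active means activation factor of 2 or more for CYP2C9 at a 5 µM dose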
Target sequence (P11712 whole entry, looked up): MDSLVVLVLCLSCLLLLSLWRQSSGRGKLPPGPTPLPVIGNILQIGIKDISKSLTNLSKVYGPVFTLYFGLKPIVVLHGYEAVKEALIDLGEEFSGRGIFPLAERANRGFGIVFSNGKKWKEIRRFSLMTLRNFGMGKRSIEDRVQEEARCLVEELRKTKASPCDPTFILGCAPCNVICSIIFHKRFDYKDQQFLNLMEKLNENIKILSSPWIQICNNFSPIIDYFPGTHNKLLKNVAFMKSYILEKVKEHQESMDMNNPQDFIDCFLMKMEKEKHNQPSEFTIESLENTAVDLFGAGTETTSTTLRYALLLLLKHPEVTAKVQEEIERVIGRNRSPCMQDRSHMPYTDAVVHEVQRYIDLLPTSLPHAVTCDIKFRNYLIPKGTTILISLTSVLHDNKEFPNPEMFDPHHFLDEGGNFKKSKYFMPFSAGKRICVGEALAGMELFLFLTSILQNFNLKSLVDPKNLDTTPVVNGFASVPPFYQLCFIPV
CYP2C19 act = human CYP2C19 activators, primary screen, biochemical, luminescence. Cytochrome P450 2C19 (Homo sapiens), P33261. recombinant CYP2C19, luciferin-H EGE luminescence; stronger effect = higher value; 0 = fully inhibited enzyme, 1 = untreated enzyme. activation factor at 5 µM. 96,000 tested, under 10 active;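 active means activation factor of at least 2 at 5 µM in the primary screen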
CYP2C19 inh = blockers of cytochrome P450 2C19 activity – biochemical, luminescence, ADME assay, primary screen | P33261 | CYP2C19 Supersomes, luciferin-H EGE luminescence, 30 min | inhibition, % at 5 µM | actives 21% (n = 96,000) | AID 778, 2007;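 active means CYP2C19 inhibition above a set limit at 5 µM in the primary screen, cut at about 50% in these data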
Cav32 inh = Cav3.2 calcium influx blockers – cell-based, Fluo-4 calcium fluorescence, FDSS, MLSMR library, primary screen; B-score at 10 µM; AID 449739, 2010; Voltage-dependent T-type calcium channel subunit alpha-1H (Homo sapiens), O95180; Cav3.2-expressing cells; stronger effect = lower value; actives 4% (n = 100,000);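 active means single-dose well whose peak fluorescence ratio is a statistical outlier from its plate by either plate-standardised score or position-corrected B-score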
Rev-RRE block = HIV-1 Rev-RRE binding inhibitors, primary screen, biochemical, FRET, protein-RNA interaction. Rev peptide-RRE RNA binding. actives 0.79% (n = 97,000). P05866. inhibition, % at 8 µM;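 active means inhibition above the screen-wide mean plus 3 SD, cut at about 35% in these data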
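Assay system: Labelled RRE RNA duplex and labelled Rev peptide | Times: 5 min preincubation and 15 min binding, 25 °C | Detection: FRET, ex 480 nm, em 540 and 671 nm | Evaluation: % inhibition of FRET ratio versus controls | Benchmarks: DMSO wells as 0% and neomycin B wells as 100% inhibition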
CYP2C9 inhib = blockers of cytochrome P450 2C9 activity – biochemical, luminescence, ADME assay, primary screen | CYP2C9 Supersomes, luciferin-H conversion | actives 20% (n = 96,000) | P11712 | AID 777, 2007 | inhibition, % at 5 µM;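 active means blocking of liver enzyme CYP2C9 beyond about 50% at 5 µM, limit read from the data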
Hits are given with their value; – = inactive; · = no result shown. Compounds with a hit are over-represented: about 27% of the library has one in this group of screens.

SMILES | CYP2C9 act | CYP2C19 act | CYP2C19 inh | Cav32 inh | Rev-RRE block | CYP2C9 inhib
O=C(c1cccc(F)c1)N1CCN(Cc2c[nH]c3ccccc23)CC1 | – | – | – | – | – | –
O=C(c1ccc(F)cc1)N1CCN(C2CC3CCC2C3)CC1 (configuration not stated) | – | – | 76 | – | – | –
O=C(NCc1cccnc1)c1cccn2c(=O)c3sccc3nc12 | – | – | 76 | – | – | –
CCOc1ccccc1NC(=S)/C(=C(\[O-])c1ccc2c(c1)OCCO2)[n+]1ccc(CC)cc1 | – | – | 59 | – | – | 62
COc1cc(S(=O)(=O)N2CCC(C(N)=O)CC2)c(C)cc1C | 3 | – | 69 | – | – | –
Cc1ccc2cccc(NC(=O)c3ccc(Br)o3)c2n1 | – | – | – | – | – | –
O=C(c1ccccc1)c1ccc(C(=O)N2CCN(c3ccc(F)cc3)CC2)o1 | – | – | 89 | – | – | 81
CCc1c(C)nc2ncnn2c1N1CCCC(C(=O)NCCc2ccc(OC)cc2)C1 (configuration not stated) | – | – | – | – | – | –
COc1ccccc1-c1nn2c(C3COc4ccccc4O3)nnc2s1 (configuration not stated) | – | – | – | – | – | –
COCCNC(=O)CN1CCC(NC(=O)Nc2ccc(C(F)(F)F)cc2)CC1 | – | – | – | – | – | –
CCCN(CCC)C(=S)NC(=O)c1ccc(Cl)cc1Cl | – | – | – | – | – | –
O=C1CCC([N+](=O)[O-])C(c2ccc(Cl)cc2Cl)N1 (configuration not stated) | – | – | – | – | – | –
COc1ccc(C(=O)NCCn2ccc3ccccc32)cc1OC | – | – | – | – | · | –
Cc1cc(Nc2nc3ccccc3nc2Cl)n(-c2ccccc2C)n1 | – | – | 89 | – | – | –
COC(=O)c1cc(C(=O)OC)n(Cc2ccc(Br)cc2)n1 | – | – | 91 | – | – | 58
O=C(Cc1ccccc1)NCCn1ccc2ccccc21 | – | – | 76 | – | · | –
CC1(OC(=O)C2CCCC2)C(=O)C=C2C=C(c3ccsc3)N(CCc3c[nH]c4ccccc34)C=C2C1=O (configuration not stated) | · | · | · | – | · | ·
Cc1c(C#N)c2ccccc2n1CC(=O)NCc1ccccc1 | · | · | · | – | – | ·
Fc1cccc(Cn2cc(C(=S)N3CCCCC3)c3ccccc32)c1 | – | – | – | -4.9 | – | –
CC1=CC(=C2C(=O)c3ccccc3C2=O)C=C(C)O1 | – | – | – | · | – | –
Oc1ccc(-c2nc3ncccn3c2Nc2ccc3c(c2)OCO3)cc1 | – | – | – | – | – | 59
CSc1cccc(NC(=O)CN2C(=O)c3ccccc3S2(=O)=O)c1 | – | – | – | – | – | –
COC(=O)c1cc(Br)c(=O)n(-c2cccc(F)c2)c1 | – | – | 52 | – | – | –
O=C1/C(=C/c2cccs2)N=C(c2cccs2)N1Nc1ccccc1 | – | – | – | – | – | 93
COc1ccc2cc(C#N)c(N3CCN(Cc4nnnn4CCC(C)C)CC3)nc2c1 | – | – | 58.8 | – | – | 56.8
CCN(CC)S(=O)(=O)N1CCC(C(=O)NCC2COc3ccccc3O2)CC1 (configuration not stated) | · | · | · | – | – | ·
CC(C)Cn1c(N)c(C(=O)NCC2CCCO2)c2nc3ccccc3nc21 (configuration not stated) | – | – | 64.7 | · | – | 85.3
O=C(O)C(=O)/C(=C\c1ccccc1)c1ccc2ccccc2n1 | – | – | – | – | 78 | –
CCC(C(=O)NC1CCCC1)N(C(=O)Cn1nnc(-c2ccc(C)o2)n1)C(C)(C)C (configuration not stated) | – | – | – | – | · | –
Cc1ccc(C(=O)O/N=C2\CCS(=O)(=O)c3sccc32)cc1 | – | – | – | – | – | –
